Only some compounds are listed: those with a hit (about 3.6% of all), similar ones and a draw of the others.
SR-BI HDL uptake = blocks mouse SR-BI lipid uptake from DiI-HDL; Q61009; ldlA[mSR-BI] CHO cells, DiI-HDL uptake fluorescence, 3 h; 320,000 tested, 0.96% active; inhibition, % at 12.5 µM; AID 488896;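 active = mean replicate inhibition of at least 70% and a set share of replicates each scoring 70 or more; inconclusive = meets just one of the two criteria; inactive = fails both criteria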;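 note: 0% = median of neutral control wells and 100% = median of positive control wells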
Target sequence (Q61009 whole entry, looked up): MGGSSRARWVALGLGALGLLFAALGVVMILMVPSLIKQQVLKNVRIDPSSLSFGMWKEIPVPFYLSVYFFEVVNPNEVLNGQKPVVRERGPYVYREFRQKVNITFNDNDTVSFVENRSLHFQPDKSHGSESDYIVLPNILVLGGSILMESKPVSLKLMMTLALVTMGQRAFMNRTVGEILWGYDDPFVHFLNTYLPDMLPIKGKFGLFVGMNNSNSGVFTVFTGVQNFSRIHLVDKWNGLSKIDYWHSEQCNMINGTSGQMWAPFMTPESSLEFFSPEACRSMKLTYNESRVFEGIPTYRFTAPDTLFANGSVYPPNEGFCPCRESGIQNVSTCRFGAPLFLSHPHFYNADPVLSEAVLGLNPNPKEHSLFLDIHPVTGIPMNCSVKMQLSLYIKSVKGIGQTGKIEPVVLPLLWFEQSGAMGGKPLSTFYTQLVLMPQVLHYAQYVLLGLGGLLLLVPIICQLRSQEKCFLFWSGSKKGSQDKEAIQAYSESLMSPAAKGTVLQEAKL
SR-BI uptake up = activators of SR-BI mediated HDL lipid uptake; CHO ldlA[mSR-BI] cells, DiI-HDL uptake fluorescence, 3 h; 100 = double the neutral-control signal; activation, % at 12.5 µM; 320,000 tested, 0.096% active; AID 504775;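 active = mean replicate activation of at least 60% and every replicate at or above 60%; inconclusive = mean or all-replicate condition met, but not both; inactive = mean below 60% and not all replicates reaching 60%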;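 note: 0% = median plate neutral-control signal and 100% = twice that signal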
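Material – SR-BI-overexpressing, LDLR-lacking CHO cells · Medium – BSA-supplemented, HEPES-buffered Ham's F12, pH 7.4 · Doses – single concentration · Times – compound with DiI-HDL co-incubation, 3 h at 37 °C · Measured by – bottom-read fluorescence, 550/595 nm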
MITF act = increases MITF-driven TRPM1 promoter luciferase signal; 300,000 tested, 0.75% active; activation, % at 12.5 µM; SK-MEL-5 TRPM1-promoter luciferase, 24 h; % of positive control, neutral wells = 0;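 active = mean activation of at least 80% with every replicate also reaching 80%; inconclusive = mean reaches 80% but some replicate falls short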;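 note: 0% = neutral control wells and 100% = parthenolide positive control wells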
HSF-1 act = increases HSF-1 driven luciferase reporter signal. NIH3T3-HGL HSF-1 luciferase reporter, MG132, 8 h; 100% = twice DMSO control signal. activation, % at 9 µM. 300,000 tested, 1.7% active. AID 504408;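 active = mean replicate activation of at least 50% with a set share of replicates each reaching 50%; inconclusive = only one of those two conditions met; inactive = mean below 50% and too few replicates reaching it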;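 note: 0% = median of the neutral control wells and 100% = twice that signal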
Wnt bcat act = activators of Wnt/beta-catenin signaling; AID 743398; 300,000 tested, 1.2% active; Wnt/beta-catenin reporter cell assay, activator, plate reader; activation, % at 9.35 µM; in the data active = activation above about 30%, passing the limit was not always enough; inconclusive = no clear call, values can overlap the other calls;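 note: 0% = neutral control wells and 100% = positive control wells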
An asterisk follows results filed as active; ? = inconclusive; / = no result given.

SMILES | SR-BI HDL uptake | SR-BI uptake up | MITF act | HSF-1 act | Wnt bcat act
C=CCCC(=O)Nc1nc(C)c(-c2csc(Nc3cc(OC)ccc3OC)n2)s1 | 56 | -56 | -40 | -51 | -8
CCC(=O)N1Cc2cc(C(=O)Nc3nccs3)nc(-c3cccc(-c4ccccc4OC)c3)c2[C@@H]1CCO | / | / | / | / | 3
Cc1c(C(=O)N(C)Cc2ccc(F)cc2)sc(=O)n1Cc1ccc(Cl)c(Cl)c1 | / | / | / | / | -4
c1csc(-c2nc(N3CCCCC3)no2)c1 | -43 | 43 | 81* | 40 | 35*
COc1ccc(OC)c(CN(CC(F)(F)F)S(=O)(=O)c2ccccc2Br)c1 | / | / | / | / | -3
Cc1nc2ccc(NS(=O)(=O)c3cccc([N+](=O)[O-])c3)cc2s1 | -28 | 28 | -11 | / | -4
C#CCOCCOCCOCCNc1nc(N2CCN(C(=O)CCCCCCCCCCNC(=O)[C@H](CCCCN)n3cc(CCCC(=O)O)nn3)CC2)nc(N2CCN(C(=O)CCCCCCCCCCNC(=O)[C@H](CCCN=C(N)N)n3cc(C[C@@H](C)CC)nn3)CC2)n1 | 80* | -80 | -25 | -45 | /
CCCCCc1ccc(-c2ccc(=O)[nH]n2)cc1 | -14 | 14 | 11 | 3 | -16
O=C(Nc1ccc(Cl)c(Cl)c1)Nc1ccc([N+](=O)[O-])cn1 | -10 | 10 | -11 | 15 | 13
Clc1ccc(C#Cc2cccnc2)cc1 | 1 | -1 | 109* | 23 | 24
O=C(Nc1nc2ccccc2[nH]1)c1ccccc1O | 11 | -11 | ? | ? | 42*
COc1cccc(OC)c1C(=O)Nc1cc(C)nn1-c1nc2ccccc2[nH]1 | 41 | -41 | -5 | -46 | -1
O=C1c2ccccc2C(=O)N1CCSc1ccccc1 | -15 | 15 | / | 103* | /
O=C(/C=C/c1cccc(Cl)c1)NCc1cccs1 | -5 | 5 | / | 52* | 13
COc1ccc(C(=O)c2sc(Nc3ccccc3)nc2N)cc1 | 46 | -46 | / | -1 | -1
COCCCNCCOc1ccc(C)cc1[N+](=O)[O-] | -19 | 19 | 1 | 59* | -5
O=c1nc(/C=C/c2cccn2-c2ccc([N+](=O)[O-])cc2)cc(C(F)(F)F)[nH]1 | -7 | 7 | 3 | -4 | -1
O=C(Nc1ccc2c(c1)OCCO2)C1c2ccccc2OCC(=O)N1CCCN1CCOCC1 (stereo not given) | / | / | / | / | -1
N/C(=N\OC(=O)Nc1ccccc1)c1ncc([N+](=O)[O-])s1 | -4 | 4 | -68 | 65* | 5
C=CC[n+]1ccc(/C=C2\C=Cc3cc(C)ccc3N2CC)c2ccccc21 | 92* | -92 | -82 | / | /
Cc1ccc(C(F)(F)F)cc1NC(N)=S | 77* | -77 | -5 | 16 | -2
COc1ccc(CN2CCN(Cc3c[nH]c4ccccc34)CC2)cc1OC | / | / | / | / | -2
Fc1ccc2nc3[nH]c4ccccc4c3nc2c1 | 20 | -20 | / | 20 | 100*
CCOc1cc(C(=O)Nc2nnc(C)s2)cc(OCC)c1OCC | 54 | -54 | / | -19 | 1
COc1ccc(CN2C(=O)CSCC2(C)C(=O)NCc2ccccc2)cc1OC (stereo not given) | / | / | / | / | -2
SMILES | SR-BI HDL uptake | SR-BI uptake up | MITF act | HSF-1 act | Wnt bcat act
CC1(C(=O)NS(=O)(=O)C2CC2)CCCN(C(=O)c2cccs2)C1 (stereo not given) | / | / | / | / | 1
C/C(=N\Nc1ccccn1)c1ccc(C(C)C)cc1 | 4 | -4 | 125* | -8 | 5
COc1ccc(OCC(=O)Nc2ccc3c(c2)nc(CCN2CCN(c4ccccn4)CC2)n3C)cc1 | / | / | / | / | 0
COc1ccc([C@H]2CC(=O)C=C(c3cccc4c3Oc3ccccc3S4)C2)cc1OC | 80* | -80 | -4 | / | -1
CCOC(=O)C1=C(C(=O)OCC)C2N(Cc3ccccc3)c3ccccc3[C@@]23C[C@@H](C(=O)OC)N(S(=O)(=O)c2ccc(C(F)(F)F)cc2)C3=N1 (stereo not given in full) | / | / | / | / | 3
CCC1(c2ccc(Cl)cc2)NC(=O)N(CC(=O)NC2CCCCCC2)C1=O (stereo not given) | -15 | 15 | 8 | / | 3
CCc1ccc(NC(=O)CCc2c(C)nn(-c3ccc(N4CCCCC4)nn3)c2C)cc1 | 81* | -81 | 44 | 24 | 14
COc1ccccc1-c1nnc(Nc2nc3c(OC)cccc3s2)o1 | 40 | -40 | / | 214* | -6
CCOc1ccccc1OCCCC(=O)Nc1ccc(Cl)c(S(=O)(=O)N2CCOCC2)c1 | ? | -72 | -2 | / | -4
CC1SC(c2ccc(Cl)cc2)NC1=O (stereo not given) | -20 | 20 | -1 | 68* | /
COc1cc(C2c3c(oc4ccccc4c3=O)C(=O)N2Cc2ccco2)ccc1O (stereo not given) | -11 | 11 | 4 | -6 | /
O=C(NCc1ccccc1)C(=O)Nc1nccs1 | -25 | 25 | 21 | / | 1
COc1ccc(/C=C2\SC(=O)N(CCNC(=O)C3CC4C=CC3C4)C2=O)cc1 (stereo not given) | -47 | 47 | 136* | 17 | -1
CCCCSc1ncnc2c1ncn2C1CCCCO1 (stereo not given) | 2 | -2 | 90* | / | 52*
CN1C(=O)C2C(c3ccc(N(C)C)cc3)=NN(Cc3ccccc3)C2C1=O (stereo not given) | 41 | -41 | 6 | 75* | 1
COc1ccc(CNC(=O)c2ccc(CNc3c(NC4CCCCC4)c(=O)c3=O)cc2)cc1 | -7 | 7 | / | -5 | -2
CCC(=O)NC(=S)Nc1ccc(NC(=O)COc2ccc(Cl)cc2Cl)cc1 | 34 | -34 | 7 | 53* | -1
CC1(C)OC(=O)C2=C(C[C@@H](C3CCCCC3)O[C@H]2c2ccccc2)O1 | / | / | / | / | -2
Oc1ccc(-c2nccs2)cc1 | -73 | 73* | -5 | / | -4
COc1cc(C(=O)Nc2cccc(-n3cnnn3)c2)cc(Cl)c1OC | 66 | -66 | -7 | -3 | -4
COc1cccc(CN=C2Nc3ccccc3CS2)c1 | -5 | 5 | 34 | 43 | /
CN(C(=O)C=Cc1ccccc1)c1ccccc1 | 20 | -20 | 13 | / | -2
COc1ncc(-c2ccc(N3C(c4ccsc4)=Cc4ccc(F)cc4C3CC(C)=O)cc2)cn1 (stereo not given) | / | / | / | / | 3
CC(C)(C)c1ccc(CCC2OCC(C[N+]3(C)CCOCC3)O2)cc1 (stereo not given) | -19 | 19 | / | 6 | 31*
O=S1(=O)CCN(C2CCCC2)CC1 | / | / | / | / | -2
COc1ccc(NC(=O)CCc2nnc3ccc(NCc4ccc5c(c4)OCO5)nn23)cc1 | -2 | 2 | 4 | 66* | -1
C/C(=N\NC(=O)c1ccc2ccccc2c1)c1cccs1 | 5 | -5 | 38 | / | 41*
O=C(CCC1CCCC1)N=C1SC2CS(=O)(=O)CC2N1c1ccccc1F (stereo not given) | -2 | 2 | 20 | 64* | -1
